Assay results as given in ChEMBL document CHEMBL4393678, “Novel Tetrahydroquinazolinamines as Selective Histamine 3 Receptor Antagonists for the Treatment of Obesity” (J Med Chem, 2019).
The source made the active and inactive calls. The calls are words filed in the database; no cut-off is given here.

Columns and labels:
Mus musculus [1] = assay: Anti-obesity activity in high fat diet-induced obese C57BL/6J mouse model assessed as change in blood TG level at 10 to 20 mg/kg, po measured after 6 weeks; assay type: functional, organism-based
Summary of the method: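 At the end of treatment (six weeks HFD, four weeks db/db), mice euthanized with avertin 350 mg/kg. Blood taken by cardiac puncture into 3.8% sodium citrate. Plasma separated at 4000 rpm and stored at -80 °C. TG, TC, HDLc and LDLc measured on a bio-analyzer.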

Mus musculus [2] = assay: Anti-obesity activity in high fat diet-induced obese C57BL/6J mouse model assessed as reduction in body fat mass at 20 mg/kg, po measured after 6 weeks relative to control by NMR-based magnetic resonance imaging analysis; assay type: functional; design: scale not given: the % may be the effect or the level left
[3] = Toxicity in lean C57BL/6J mouse assessed as change in body weight at 20 mg/kg, po measured after 6 weeks; assay type: organism-based; settings: in vivo, 1008 h
[4] = target: T1, D(4) dopamine receptor (Homo sapiens) (UniProt P21917); assay: Agonist activity at D4 receptor (unknown origin)
T1 sequence (whole entry): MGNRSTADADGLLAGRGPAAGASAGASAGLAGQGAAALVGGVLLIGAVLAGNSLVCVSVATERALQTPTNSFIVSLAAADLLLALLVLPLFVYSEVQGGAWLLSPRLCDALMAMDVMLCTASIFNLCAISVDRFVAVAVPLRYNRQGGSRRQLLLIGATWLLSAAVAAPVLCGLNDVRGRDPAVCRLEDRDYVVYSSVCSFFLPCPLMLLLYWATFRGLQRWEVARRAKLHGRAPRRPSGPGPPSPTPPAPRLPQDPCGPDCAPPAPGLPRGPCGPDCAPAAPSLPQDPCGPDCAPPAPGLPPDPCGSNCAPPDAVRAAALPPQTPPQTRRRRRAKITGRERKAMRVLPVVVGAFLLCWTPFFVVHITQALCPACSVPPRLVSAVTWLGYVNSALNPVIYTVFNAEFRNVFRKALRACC

Mus musculus [5] = assay: Anti-obesity activity in 16 hrs fasted db/db-induced obese C57BL/6J mouse model assessed as improvement in glucose homeostasis at 20 mg/kg, po treated prior to glucose addition measured after 15 to 120 mins by IPGTT; assay type: functional, organism-based
Summary of the method: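 Mice fasted 16 h; baseline tail-vein glucose read by glucometer. Glucose given i.p. at 2 g/kg (C57BL/6J) or 1 g/kg (db/db).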

[6] = target: T2, 5-hydroxytryptamine receptor 2C (Homo sapiens) (UniProt P28335); assay: Antagonist activity at 5HT2CR (unknown origin) expressed in HEK293 cells harboring luc2P/NFAT-RE plasmid at 10 uM after 6 to 8 hrs by luciferase reporter gene assay; assay type: cell-based
T2 sequence (whole entry): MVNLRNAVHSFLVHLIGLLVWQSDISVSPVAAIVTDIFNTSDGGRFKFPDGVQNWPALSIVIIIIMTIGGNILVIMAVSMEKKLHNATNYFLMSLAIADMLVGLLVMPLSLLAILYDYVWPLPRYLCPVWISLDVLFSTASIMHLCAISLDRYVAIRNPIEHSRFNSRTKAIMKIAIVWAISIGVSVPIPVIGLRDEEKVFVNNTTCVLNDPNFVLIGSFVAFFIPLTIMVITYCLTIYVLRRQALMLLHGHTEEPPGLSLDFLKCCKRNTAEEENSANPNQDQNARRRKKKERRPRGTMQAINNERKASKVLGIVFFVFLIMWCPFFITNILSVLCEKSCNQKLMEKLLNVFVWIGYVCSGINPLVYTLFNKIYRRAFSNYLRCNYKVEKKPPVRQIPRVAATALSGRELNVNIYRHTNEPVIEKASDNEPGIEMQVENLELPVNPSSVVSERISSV
Summary of the method: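 NFAT-RE luciferase assay in HEK293T cells transiently co-transfected with luc2P/NFAT-RE plasmid and receptor plasmid. Cells plated in DMEM and incubated overnight at 37 °C, 5% CO₂. Compounds and reference ligands applied for 6-8 h. Luciferase read after adding Bright-Glo substrate (1 mg/ml final).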

[7] = target: T1, D(4) dopamine receptor (Homo sapiens); assay: Antagonist activity at D4 receptor (unknown origin)
[8] = target: D(3) dopamine receptor (Homo sapiens) (UniProt P35462); assay: Agonist activity at D3 receptor (unknown origin)
Sequence of D(3) dopamine receptor (Homo sapiens) (P35462 whole entry): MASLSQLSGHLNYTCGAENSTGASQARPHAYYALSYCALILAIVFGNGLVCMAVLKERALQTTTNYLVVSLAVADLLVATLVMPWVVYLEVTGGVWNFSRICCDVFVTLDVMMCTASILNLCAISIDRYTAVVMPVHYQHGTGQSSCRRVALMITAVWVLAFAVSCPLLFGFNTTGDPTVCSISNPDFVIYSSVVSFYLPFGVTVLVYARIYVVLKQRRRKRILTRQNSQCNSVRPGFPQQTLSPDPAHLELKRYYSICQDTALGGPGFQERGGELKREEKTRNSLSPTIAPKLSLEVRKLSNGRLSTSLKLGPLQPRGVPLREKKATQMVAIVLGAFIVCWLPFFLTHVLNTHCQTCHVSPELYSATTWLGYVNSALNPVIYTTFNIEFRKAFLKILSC

[9] = Ratio of AUClast in C57BL/6J mouse brain assessed as 4-(2-Amino-8-methyl-5,6,7,8-tetrahydroquinazolin-4-yl)phenol level to AUClast in C57BL/6J mouse brain; assay type: ADME, tissue-based; settings: in vivo
Summary of the method: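 Male C57BL/6J mice (6–8 weeks) were fasted 12–16 h, then given a single oral dose of 20 mg/kg as a 2.5 mg/mL suspension in 1% gum acacia/water (n=5 per time point). Serum and brain (homogenised 1:6 in PBS) were sampled up to 24 h. Parent and demethylated metabolite were measured by LC-MS/MS (range 0.25–200 ng/mL). AUC ran to the last observation.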

[10] = Toxicity in lean C57BL/6J mouse assessed as change in body fat mass at 10 to 20 mg/kg, po measured after 6 weeks; assay type: organism-based; settings: in vivo, 1008 h
[11] = Toxicity in lean C57BL/6J mouse assessed as effect on cumulative food intake at 20 mg/kg, po; assay type: organism-based; settings: in vivo
Summary of the method: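 Lean male C57BL/6J mice fasted 12 h (8 am-8 pm, water available), singly housed, given 20 mg/kg orally in 5% gum acacia/saline or vehicle. Cumulative food intake measured over 4 h night phase (9 pm-1 am) starting 30 min after dosing.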

[12] = Tmax in C57BL/6J mouse serum at 20 mg/kg, po by LC-MS/MS analysis; assay type: ADME, organism-based
Summary of the method: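 Male C57BL/6J mice (6-8 weeks, 20 ± 5 g) fasted overnight (12-16 h) got a single 20 mg/kg oral dose as 2.5 mg/mL suspension in 1% w/v gum acacia; n=5 per time point. Serum and brain (PBS homogenate 1:6 w/v) sampled up to 24 h. Parent and demethylated metabolite quantified by LC-MS/MS after liquid-liquid extraction (C18, MRM, phenacetin internal standard; linear 0.25-200 ng/mL). Two-compartment open model fit.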

[13] = target: T3, G-protein coupled bile acid receptor 1 (Homo sapiens) (UniProt Q8TDU6); assay: Agonist activity at Gs-coupled GPBAR1 (unknown origin) expressed in HEK293T cells assessed as inhibition of forskolin-stimulated cAMP accumulation preincubated for 10 to 15 followed by forskolin-stimulation by Glo-sensor assay; assay type: functional, cell-based
T3 sequence (whole entry): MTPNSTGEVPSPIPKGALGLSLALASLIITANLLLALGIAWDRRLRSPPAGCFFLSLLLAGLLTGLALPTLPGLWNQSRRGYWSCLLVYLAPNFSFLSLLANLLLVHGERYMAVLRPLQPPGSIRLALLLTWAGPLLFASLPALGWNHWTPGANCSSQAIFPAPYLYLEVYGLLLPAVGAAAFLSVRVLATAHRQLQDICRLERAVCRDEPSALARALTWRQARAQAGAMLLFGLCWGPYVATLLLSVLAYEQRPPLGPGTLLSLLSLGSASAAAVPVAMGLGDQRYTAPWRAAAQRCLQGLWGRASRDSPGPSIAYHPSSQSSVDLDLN

## COc1ccc(-c2nc(N)nc3c2CCCC3C)cc1 (racemic)
Mus musculus [1]
  Activity: inactive
Mus musculus [2]
  Activity: 27.1%
[3]
  Activity: Non-Toxic
[4]
  Activity: inactive
Mus musculus [5]
  Activity: Active
[6]
  inhibition: inactive
[7]
  inhibition: inactive
[8]
  Activity: inactive
[9]
  Ratio AUC: 32.4%
[10]
  Activity: Non-Toxic
[11]
  Activity: Non-Toxic
[12]
  Tmax: 15 min
[13]
  Activity: inactive
